Data published in ChEMBL document CHEMBL4706563, “Triphenylethylene analogues: Design, synthesis and evaluation of antitumor activity and topoisomerase inhibitors” (Eur J Med Chem, 2020).
The source made the active and inactive calls. No cut-off for these calls is given here.

What was measured:
Type in all cases: functional
SR = test: Antiproliferative activity against human SR cells assessed as growth inhibition at 10 uM relative to control; conditions: read-out: GI
Procedure, shortened: (§1)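 NCI 60 human tumour cell line panel screen. Compounds tested at a single dose and growth inhibition (%) determined for each line.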

CCRF-CEM = test: Antiproliferative activity against human CCRF-CEM cells assessed as growth inhibition at 10 uM relative to control; conditions: read-out: GI
Procedure, shortened: (§2)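 Single-dose screen run by the US National Cancer Institute across its 60-human tumour cell line panel. Each compound was tested at one concentration. Percent growth inhibition was recorded for each cell line.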

HL-60(TB) = test: Antiproliferative activity against human HL-60(TB) cells assessed as growth inhibition at 10 uM relative to control; conditions: read-out: GI
K562 = test: Antiproliferative activity against human K562 cells assessed as growth inhibition at 10 uM relative to control; conditions: read-out: GI; procedure, shortened: as §2
MOLT-4 = test: Antiproliferative activity against human MOLT-4 cells assessed as growth inhibition at 10 uM relative to control; conditions: read-out: GI; procedure, shortened: as §2
RPMI-8226 = test: Antiproliferative activity against human RPMI-8226 cells assessed as growth inhibition at 10 uM relative to control; conditions: read-out: GI; procedure, shortened: as §2
A549 = test: Antiproliferative activity against human A549 cells assessed as growth inhibition at 10 uM relative to control; conditions: read-out: GI; procedure, shortened: as §2
EKVX = test: Antiproliferative activity against human EKVX cells assessed as growth inhibition at 10 uM relative to control; conditions: read-out: GI; procedure, shortened: as §2
HOP-62 = test: Antiproliferative activity against human HOP-62 cells assessed as growth inhibition at 10 uM relative to control; conditions: read-out: GI; procedure, shortened: as §2
HOP-92 = test: Antiproliferative activity against human HOP-92 cells assessed as growth inhibition at 10 uM relative to control; conditions: read-out: GI; procedure, shortened: as §2
NCI-H226 = test: Antiproliferative activity against human NCI-H226 cells assessed as growth inhibition at 10 uM relative to control; conditions: read-out: GI; procedure, shortened: as §2
NCI-H23 = test: Antiproliferative activity against human NCI-H23 cells assessed as growth inhibition at 10 uM relative to control; procedure, shortened: as §2
NCI-H322M = test: Antiproliferative activity against human NCI-H322M cells assessed as growth inhibition at 10 uM relative to control; conditions: read-out: GI; procedure, shortened: as §2
NCI-H460 = test: Antiproliferative activity against human NCI-H460 cells assessed as growth inhibition at 10 uM relative to control; conditions: read-out: GI; procedure, shortened: as §2
NCI-H522 = test: Antiproliferative activity against human NCI-H522 cells assessed as growth inhibition at 10 uM relative to control; conditions: read-out: GI; procedure, shortened: as §2
COLO 205 = test: Antiproliferative activity against human COLO 205 cells assessed as growth inhibition at 10 uM relative to control; conditions: read-out: GI; procedure, shortened: as §2
HCC 2998 = test: Antiproliferative activity against human HCC 2998 cells assessed as growth inhibition at 10 uM relative to control; procedure, shortened: as §2
HCT-116 = test: Antiproliferative activity against human HCT-116 cells assessed as growth inhibition at 10 uM relative to control; conditions: read-out: GI; procedure, shortened: as §2
HCT-15 = test: Antiproliferative activity against human HCT-15 cells assessed as growth inhibition at 10 uM relative to control; conditions: read-out: GI; procedure, shortened: as §2
HT-29 = test: Antiproliferative activity against human HT29 cells assessed as growth inhibition at 10 uM relative to control; conditions: read-out: GI; procedure, shortened: as §2
KM12 = test: Antiproliferative activity against human KM12 cells assessed as growth inhibition at 10 uM relative to control; conditions: read-out: GI; procedure, shortened: as §2
SW-620 = test: Antiproliferative activity against human SW-620 cells assessed as growth inhibition at 10 uM relative to control; conditions: read-out: GI; procedure, shortened: as §1
SF-295 = test: Antiproliferative activity against human SF-295 cells assessed as growth inhibition at 10 uM relative to control; procedure, shortened: as §2
SF-539 = test: Antiproliferative activity against human SF-539 cells assessed as growth inhibition at 10 uM relative to control; conditions: read-out: GI; procedure, shortened: as §2
SNB-19 = test: Antiproliferative activity against human SNB-19 cells assessed as growth inhibition at 10 uM relative to control; procedure, shortened: as §1
SNB-75 = test: Antiproliferative activity against human SNB-75 cells assessed as growth inhibition at 10 uM relative to control; conditions: read-out: GI; procedure, shortened: as §1
U-251 = test: Antiproliferative activity against human U251 cells assessed as growth inhibition at 10 uM relative to control; conditions: read-out: GI; procedure, shortened: as §1
LOX IMVI = test: Antiproliferative activity against human LOX IMVI cells assessed as growth inhibition at 10 uM relative to control; conditions: read-out: GI; procedure, shortened: as §2
Malme-3M = test: Antiproliferative activity against human Malme-3M cells assessed as growth inhibition at 10 uM relative to control; conditions: read-out: GI; procedure, shortened: as §2
M14 = test: Antiproliferative activity against human M14 cells assessed as growth inhibition at 10 uM relative to control; conditions: read-out: GI; procedure, shortened: as §2
MDA-MB-435 = test: Antiproliferative activity against human MDA-MB-435 cells assessed as growth inhibition at 10 uM relative to control; conditions: read-out: GI; procedure, shortened: as §2
SK-MEL-2 = test: Antiproliferative activity against human SK-MEL-2 cells assessed as growth inhibition at 10 uM relative to control; conditions: read-out: GI; procedure, shortened: as §2
SK-MEL-28 = test: Antiproliferative activity against human SK-MEL-28 cells assessed as growth inhibition at 10 uM relative to control; conditions: read-out: GI; procedure, shortened: as §1
SK-MEL-5 = test: Antiproliferative activity against human SK-MEL-5 cells assessed as growth inhibition at 10 uM relative to control; conditions: read-out: GI; procedure, shortened: as §1
UACC-257 = test: Antiproliferative activity against human UACC-257 cells assessed as growth inhibition at 10 uM relative to control; conditions: read-out: GI; procedure, shortened: as §1
UACC-62 = test: Antiproliferative activity against human UACC-62 cells assessed as growth inhibition at 10 uM relative to control; conditions: read-out: GI; procedure, shortened: as §1
IGROV-1 = test: Antiproliferative activity against human IGROV-1 cells assessed as growth inhibition at 10 uM relative to control; conditions: read-out: GI; procedure, shortened: as §2
OVCAR-3 = test: Antiproliferative activity against human OVCAR-3 cells assessed as growth inhibition at 10 uM relative to control; conditions: read-out: GI; procedure, shortened: as §2
OVCAR-4 = test: Antiproliferative activity against human OVCAR-4 cells assessed as growth inhibition at 10 uM relative to control; conditions: read-out: GI; procedure, shortened: as §2
NCI/ADR-RES = test: Antiproliferative activity against human NCI/ADR-RES cells assessed as growth inhibition at 10 uM relative to control; conditions: read-out: GI; procedure, shortened: as §2
SK-OV-3 = test: Antiproliferative activity against human SK-OV-3 cells assessed as growth inhibition at 10 uM relative to control; conditions: read-out: GI; procedure, shortened: as §1
786-0 = test: Antiproliferative activity against human 786-0 cells assessed as growth inhibition at 10 uM relative to control; conditions: read-out: GI; procedure, shortened: as §2
A498 = test: Antiproliferative activity against human A498 cells assessed as growth inhibition at 10 uM relative to control; conditions: read-out: GI; procedure, shortened: as §2
ACHN = test: Antiproliferative activity against human ACHN cells assessed as growth inhibition at 10 uM relative to control; conditions: read-out: GI; procedure, shortened: as §2
CAKI-1 = test: Antiproliferative activity against human CAKI-1 cells assessed as growth inhibition at 10 uM relative to control; conditions: read-out: GI; procedure, shortened: as §2
SN12C = test: Antiproliferative activity against human SN12C cells assessed as growth inhibition at 10 uM relative to control; conditions: read-out: GI; procedure, shortened: as §1
TK-10 = test: Antiproliferative activity against human TK-10 cells assessed as growth inhibition at 10 uM relative to control; conditions: read-out: GI; procedure, shortened: as §1
UO-31 = test: Antiproliferative activity against human UO-31 cells assessed as growth inhibition at 10 uM relative to control; conditions: read-out: GI; procedure, shortened: as §1
PC-3 = test: Antiproliferative activity against human PC-3 cells assessed as growth inhibition at 10 uM relative to control; conditions: read-out: GI; procedure, shortened: as §2
DU-145 = test: Antiproliferative activity against human DU-145 cells assessed as growth inhibition at 10 uM relative to control; conditions: read-out: GI; procedure, shortened: as §2
MCF7 = test: Antiproliferative activity against human MCF7 cells assessed as growth inhibition at 10 uM relative to control; conditions: read-out: GI; procedure, shortened: as §2
MDA-MB-231 = test: Antiproliferative activity against human MDA-MB-231 cells assessed as growth inhibition at 10 uM relative to control; procedure, shortened: as §2
Hs-578T = test: Antiproliferative activity against human Hs-578T cells assessed as growth inhibition at 10 uM relative to control; conditions: read-out: GI; procedure, shortened: as §2
BT-549 = test: Antiproliferative activity against human BT-549 cells assessed as growth inhibition at 10 uM relative to control; conditions: read-out: GI; procedure, shortened: as §2
T47D = test: Antiproliferative activity against human T47D cells assessed as growth inhibition at 10 uM relative to control; conditions: read-out: GI; procedure, shortened: as §1
MDA-MB-468 = test: Antiproliferative activity against human MDA-MB-468 cells assessed as growth inhibition at 10 uM relative to control; conditions: read-out: GI; procedure, shortened: as §2
OVCAR-8 = test: Antiproliferative activity against human OVCAR-8 cells assessed as growth inhibition at 10 uM relative to control; conditions: read-out: GI; procedure, shortened: as §2

C/C(=C(/c1ccccc1)c1ccc(OCC(O)CN2CCOCC2)cc1)c1ccccc1 (configuration not stated)
inhibition of growth at 10 µM (SR): 52.8% | inhibition of growth at 10 µM (CCRF-CEM): 19.6% | inhibition of growth at 10 µM (HL-60(TB)): 39.3% | inhibition of growth at 10 µM (K562): 80.3% | inhibition of growth at 10 µM (MOLT-4): 38.5% | inhibition of growth at 10 µM (RPMI-8226): 25% | inhibition of growth at 10 µM (A549): 12.8% | inhibition of growth at 10 µM (EKVX): 3.36% | inhibition of growth at 10 µM (HOP-62): 9.9% | inhibition of growth at 10 µM (HOP-92): 19.8% | inhibition of growth at 10 µM (NCI-H226): 3.44% | growth inhibition (GI) (NCI-H23): inactive | inhibition of growth at 10 µM (NCI-H322M): 4.48% | inhibition of growth at 10 µM (NCI-H460): 7.41% | inhibition of growth at 10 µM (NCI-H522): 26.7% | inhibition of growth at 10 µM (COLO 205): 30.6% | growth inhibition (GI) (HCC 2998): inactive | inhibition of growth at 10 µM (HCT-116): 53.6% | inhibition of growth at 10 µM (HCT-15): 46.2% | inhibition of growth at 10 µM (HT-29): 86.9% | inhibition of growth at 10 µM (KM12): 36.4% | inhibition of growth at 10 µM (SW-620): 11.4% | growth inhibition (GI) (SF-295): inactive | inhibition of growth at 10 µM (SF-539): 25.8% | growth inhibition (GI) (SNB-19): inactive | inhibition of growth at 10 µM (SNB-75): 8.61% | inhibition of growth at 10 µM (U-251): 19.9% | inhibition of growth at 10 µM (LOX IMVI): 12.2% | inhibition of growth at 10 µM (Malme-3M): 24.8% | inhibition of growth at 10 µM (M14): -45.1% | inhibition of growth at 10 µM (MDA-MB-435): 9.29% | inhibition of growth at 10 µM (SK-MEL-2): 1.12% | inhibition of growth at 10 µM (SK-MEL-28): 10% | inhibition of growth at 10 µM (SK-MEL-5): 12.9% | inhibition of growth at 10 µM (UACC-257): 6.64% | inhibition of growth at 10 µM (UACC-62): 3% | inhibition of growth at 10 µM (IGROV-1): 3.82% | inhibition of growth at 10 µM (OVCAR-3): 9.6% | inhibition of growth at 10 µM (OVCAR-4): 10.7% | inhibition of growth at 10 µM (NCI/ADR-RES): 6.78% | inhibition of growth at 10 µM (SK-OV-3): 8.68% | inhibition of growth at 10 µM (786-0): 32.9% | inhibition of growth at 10 µM (A498): 8.44% | inhibition of growth at 10 µM (ACHN): 1.16% | inhibition of growth at 10 µM (CAKI-1): 19.9% | inhibition of growth at 10 µM (SN12C): 11.6% | inhibition of growth at 10 µM (TK-10): 5.68% | inhibition of growth at 10 µM (UO-31): 26.3% | inhibition of growth at 10 µM (PC-3): 28.2% | inhibition of growth at 10 µM (DU-145): 1.88% | inhibition of growth at 10 µM (MCF7): 15.8% | growth inhibition (GI) (MDA-MB-231): inactive | inhibition of growth at 10 µM (Hs-578T): 9.19% | inhibition of growth at 10 µM (BT-549): 6.69% | inhibition of growth at 10 µM (T47D): 39.7% | inhibition of growth at 10 µM (MDA-MB-468): 14.9% | inhibition of growth at 10 µM (OVCAR-8): 11.5%
